Rows were chosen to be rich in hits. Some 12% of all compounds tested hit in one or more screens of this group.
RAM network inh – yeast RAM network inhibition | S. cerevisiae dse1pr::URA3 reporter, 5-FOA growth OD615, 2 d; analog-sensitive cbk1-as2 kinase mutant strain | inhibition, % at 50 µM | 190,000 tested, 1.8% active | AID 868;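 active = inhibition above a set limit, 3 SD over mean compound inhibition, cut at about 8.4% in these data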;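 note: inhibition rescues growth on 5-FOA so higher OD means more RAM inhibition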
ABCG2 block – inhibitors of human ABCG2 transporter, ABCB1 counter-screen; Q9UNQ0; IgMXP3 cells, JC-1 efflux, flow cytometry; inhibition, % at 6.6 µM; 190,000 tested, 0.1% active;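 active = inhibition above 80%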
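Test system: ABCG2 IgMXP3 and barcoded ABCB1 CCRF-Adr cell mix; Schedule: cells with compound and JC-1, 10 min at 25 °C, rotating, no wash; Technique: flow cytometry of retained JC-1 fluorescence; Measure: % inhibition of efflux relative to nicardipine and DMSO; Controls: nicardipine high and DMSO low controls.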
ABCB1 block – human ABCB1 inhibition, ABCG2 as counter-screen; 190,000 tested, 0.067% active; CCRF-Adr cells, JC-1 efflux, flow cytometry; inhibition, % at 6.6 µM; P08183; AID 1326; in the data active = inhibition above about 40%;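 note: higher value means more JC-1 retained so stronger ABCB1 efflux block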
L major viab – Leishmania major promastigote growth inhibition. inhibition, % at 10 µM. Leishmania major promastigotes, resazurin fluorescence viability. AID 1063. 200,000 tested, 9% active; in the data active = inhibition above about 50%;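 note: promastigotes grown with compound for 44 hours at 28 °C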
WT yeast gro inh – growth inhibition of WT yeast, mitochondrial fusion screen. mitochondrial fusion phenotypic screen, WT strain. inhibition, % at 10 µM. 190,000 tested, 2.1% active. AID 1362; in the data active = inhibition above about 58%; tested in S. cerevisiae
Hits are given with their value; 0 = inactive; - = no result shown.

SMILES	RAM network inh	ABCG2 block	ABCB1 block	L major viab	WT yeast gro inh
NS(=O)(=O)c1cnccc1Nc1ccc(Cl)c(Cl)c1	0	0	0	0	0
COCCNC(=O)CN(C(=O)CCC(=O)Nc1ccccn1)c1ccccc1F	0	0	0	0	0
Cc1ccc(NC(=O)CSc2nc(N)c3c4c(sc3n2)CSC(C)(C)C4)cc1	0	0	0	88	0
Cc1c(Cl)c([N+](=O)[O-])nn1CCCC(=O)Nc1ccc(Cl)cc1Cl	0	0	0	0	0
CN1C(=O)c2ccccc2OC1(C)Cc1ccccc1 (stereo not given)	0	0	0	0	0
Cc1cccc(OCCN2CSC(=S)N(C)C2)c1	0	0	0	100	0
CSCCC(NC(=O)OC(C)(C)C)C(=O)Oc1ccc2c(=O)c(-c3ccc4c(c3)OCCO4)coc2c1 (stereo not given)	8.7	0	0	0	0
Cc1ccc(Cl)cc1N(Cc1ccc(C(=O)NCc2cccnc2)cc1)S(=O)(=O)c1ccccc1	0	0	0	83	0
Cc1ccnc(SCC(=O)c2cccc([N+](=O)[O-])c2)n1	0	0	0	0	0
CCCCn1c(N)c(N(CC)C(=O)CCc2ccccc2)c(=O)[nH]c1=O	0	0	0	0	0
NC1=Nc2cccc3cccc1c23	0	0	0	52.2	0
Cc1ccc(N=Nc2c(C)[nH]n(C(N)=S)c2=O)cc1C	0	0	0	0	60
Cn1cnc([N+](=O)[O-])c1Oc1cccc2ccccc12	0	0	0	73	0
COc1cccc(C(=O)Oc2cc(N)n(S(=O)(=O)c3ccc(C)cc3)n2)c1OC	9.1	0	0	0	0
COCCn1c(=NC(=O)c2nc3ccccc3s2)sc2cc(S(C)(=O)=O)ccc21	0	0	0	0	0
CCC(C)(C)NC(=O)CCn1c(-c2ccccc2)cc(C(C)=O)c1C	0	0	0	0	0
O=C(COC(=O)C1(c2ccc(F)cc2)CCCC1)NC1CC1	0	0	0	0	0
COc1ccc(CCNC(=O)CC2SC(=NCCc3ccccc3)NC2=O)cc1 (stereo not given)	0	0	0	0	0
Cc1nnc2sc(-c3cccc(NC(=O)c4ccc(-c5cccc(Cl)c5)o4)c3)nn12	-	-	-	98	-
Cc1ccc(S(=O)(=O)CCC(=O)NCc2ccccc2)cc1	0	0	0	57.5	0
Cc1nc(NC(=O)c2ccccc2)sc1-c1csc(N)n1	0	0	0	0	0
CCOC(=O)c1cnc2sc3c(n2c1=O)CCCC3	0	0	0	100.0	0
Cc1ccc2cc(CN(CCN3CCOCC3)Cc3nnnn3Cc3ccco3)c(=O)[nH]c2c1C	0	0	0	0	0
C/C(=N\Nc1nc2ccccc2s1)c1ccc(Br)s1	0	0	0	0	94.3
Cn1c(=O)n(C)c2cc(NC(=O)c3ccccc3[N+](=O)[O-])c(Br)cc21	0	0	0	0	0
SMILES	RAM network inh	ABCG2 block	ABCB1 block	L major viab	WT yeast gro inh
Clc1ccc(CNCc2cccs2)c(Cl)c1	0	0	0	0	0
COc1ccc2c(c1)c(C(O)CN1CCN(Cc3ccc4c(c3)OCO4)CC1)c(C)n2C (stereo not given)	0	0	0	0	0
CN1CCN(S(=O)(=O)c2ccc(NC(=S)NC(=O)C3CCCC3)cc2)CC1	0	0	0	0	0
COc1ccc(OC)c(Cc2nnc(CCC(=O)NCc3ccc(C)s3)o2)c1	0	0	0	0	0
CCOc1cc(/C=C\[N+](=O)[O-])ccc1OCC(=O)Nc1ccccc1C	0	0	0	71.2	0
C(#CCN1CCC(Cc2ccccc2)CC1)COCCOCc1ccccc1	0	0	0	0	0
O=C(c1ccc(Cl)c(S(=O)(=O)Nc2ccccc2C(=O)N2CCc3ccccc3C2)c1)N1CCc2ccccc2C1	0	0	0	78.1	0
Cn1c(C(=O)OCC(=O)NCc2ccco2)cc2sccc21	0	0	0	0	0
Cc1ccc2[nH]ccc(=O)c2c1	0	0	0	0	0
O=C(Cn1cnc([N+](=O)[O-])c1)NC1CCCC1	0	0	0	0	0
Cc1cccc(OCC(=O)Nc2ccc3c(c2)OCO3)c1C	0	0	0	73	0
Cc1ccc(N=Nc2c(N)[nH]n3c(=O)cc(-c4ccccc4)nc23)cc1	8.7	0	0	94	60
COc1cc(OC)nc(Oc2ccccc2C(=O)Oc2ccc(C)cc2)n1	9.5	0	0	0	0
CC(=O)N1CCCc2cc(S(=O)(=O)NCCC3=CCCCC3)ccc21	0	0	0	0	0
CSc1nccc(-c2nn(-c3ccc(C)cc3)ccc2=O)n1	0	0	0	100.2	0
Cc1ccccc1NC(=O)c1ccc(N/N=C/c2ccccc2O)c([N+](=O)[O-])c1	8.7	0	0	0	0
Cc1noc(C)c1S(=O)(=O)N1CCC(C(=O)N2CCN(C(=O)c3ccco3)CC2)CC1	0	0	0	0	0
Clc1ccc(OCc2nnc(SCCN3CCCCC3)n2Cc2ccco2)cc1	0	0	0	100	0
O=C(COC(=O)c1ccc2[nH]c3c(c2c1)CCCC3)Nc1ccccc1	0	0	0	88	0
CCOc1ccc(C(C(=O)NC2CCCC2)N(Cc2ccccc2)C(=O)c2nsc(Cl)c2Cl)cc1 (stereo not given)	0	0	0	0	62
CCCCCCOC(=O)Cc1c(C)nc(-c2ccccc2)[nH]c1=O	0	0	0	0	0
N=C1/C(=C/c2cccn2CCOc2ccccc2)C(=O)N=C2SC=C(c3ccccc3)N12	0	0	0	58.6	0
CC(=O)OC(C(=O)NCc1ccco1)c1ccncc1 (stereo not given)	0	0	0	0	0
Cc1ccc(C(=O)c2cnc3ccccc3c2-c2ccccc2)cc1	0	0	0	57.1	0
CC(C)Cc1cc(C(=O)Nc2sc3c(c2C#N)CCCC3)no1	9.9	0	0	0	0
SMILES	RAM network inh	ABCG2 block	ABCB1 block	L major viab	WT yeast gro inh
CCOC(=O)C1CCCN(C(=O)c2ccc(C)cc2O)C1 (stereo not given)	0	0	0	0	0
CCc1ccc(NC(=O)c2c(C(=O)Nc3ccccc3)sc3nc(C)cc(=O)n23)cc1	0	0	0	0	0
CC1=C(C(=O)OC2CCCCC2)C(c2ccco2)C2=C(CC(C)(C)CC2=O)N1 (stereo not given)	0	0	0	58.9	0
O=S(=O)(NCC(Nc1ccc(Cl)cc1)c1ccccc1)c1ccc(Cl)cc1 (stereo not given)	9.0	0	0	58.3	74.1
COc1ccc(NS(=O)(=O)c2cc(NC(=O)/C=C/c3cc(OC)ccc3OC)ccc2N2CCCCC2)cc1	0	0	0	92.1	0
CCn1c(/C=C\c2ccccc2C)nc2ccccc2c1=O	0	0	0	0	0
COc1cccc2cc(C(=O)N3CCc4ccccc43)c(=O)oc12	0	0	0	0	83
CCSc1nc2ccccc2n1C(=O)/C=C/c1ccc(OC)c(OC)c1	10	0	0	0	0

Screening results from PubChem.
